# Screening results deposited in PubChem BioAssay by The Scripps Research Institute Molecular Screening Center.
# MC4R antagonist: blocks human MC4R cAMP signaling; P32245; MC4R-expressing cells, MTII-stimulated cAMP, LANCE TR-FRET; inhibition, % at 6.5 µM; actives 0.48% (n = 360,000);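 active = inhibition above its plate's cutoff, the mean of tested wells on that plate plus 3 SD, cut at about 29% in these data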;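 also: 0% = Melanotan II alone and 100% = Melanotan II plus saturating MCL0020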
# Target sequence (P32245 whole entry, looked up): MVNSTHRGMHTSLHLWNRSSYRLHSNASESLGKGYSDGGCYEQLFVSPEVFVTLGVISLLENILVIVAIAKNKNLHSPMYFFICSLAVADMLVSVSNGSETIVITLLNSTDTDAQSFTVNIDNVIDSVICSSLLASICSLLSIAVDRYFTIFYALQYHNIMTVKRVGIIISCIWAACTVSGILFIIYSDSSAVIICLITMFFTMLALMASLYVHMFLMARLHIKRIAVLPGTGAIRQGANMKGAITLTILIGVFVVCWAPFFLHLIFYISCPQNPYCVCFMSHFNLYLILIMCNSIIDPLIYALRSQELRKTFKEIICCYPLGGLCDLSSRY
#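 Assay system: human MC4R-expressing U2OS cells; reagent: Melanotan II stimulation of cells; dosing: 6.5 µM single dose; timing: compound 30 min, challenge 1 h, detection 1 h; signal: TR-FRET cAMP assay; replicates: one well per compound, no replicates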
# MsrA act: bovine methionine sulfoxide reductase A activation. activation, % at 10.6 µM. purified bovine MsrA, absorbance read-out. actives 0.3% (n = 360,000). AID 602163; in the data active = activation above about 7.5%;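 also: 0% = vehicle and 100% = reference activator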
# MsrA inh: inhibitors of bovine MsrA. purified bovine MsrA, absorbance read-out. AID 651718. actives 0.75% (n = 360,000). inhibition, % at 15.5 µM; in the data active = inhibition above about 4.5%;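 also: 0% = vehicle wells with enzyme and 100% = reference inhibitor wells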
# MC4R ag barr: agonists of human melanocortin 4 receptor (MC4R) beta-arrestin. P32245. U2OS MC4R beta-arrestin complementation, luminescence; percent of melanotan II response, DMSO zero. activation, % at 8.9 µM. actives 0.98% (n = 360,000);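 active = activation above a per-plate cutoff, the mean activation of sample wells on that plate plus 3 SD, cut at about 8% in these data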
# * marks the source's active call; other numbers are inactive results; · = no result shown. An excerpt weighted towards active compounds, which were near 2.3% of everything screened.
SMILES,MC4R antagonist,MsrA act,MsrA inh,MC4R ag barr
CC1C/C(=C\c2cccnc2)C(=O)/C(=C/c2cccnc2)C1 (stereo not drawn),12,-10,5.2*,-3
Cc1ccc(C(=O)c2ccc(CC(=O)O)n2C)cc1,7,-5,4,-2
NC(=O)c1ccccc1OCCOc1ccc(Br)cc1,12,-1,2,2
O=C(NCc1ccccc1)c1ccc(Oc2ccc(C(=O)NCc3ccccc3)cc2)cc1,-6,-1,0,2
O=C1CCCCC1C(Nc1ccc(Cl)cc1)c1ccccc1 (stereo not drawn),2,0,0,8.9*
Cc1cc(C)c(S(=O)(=O)/N=C2/C=C(SCC(=O)O)C(=O)c3ccccc32)cc1C,14,9.4*,·,-3
Cc1c(C(=O)Nc2ccc(F)cc2)c2ccccn2c1CCc1ccncc1,9,-8,2,0
O=C1CCCC/C1=C/Nc1ccc(C(=O)O)cc1,-1,-11,2,0
CC(C)c1ccc(/C=C2\SC(N3CCCC3)=NC2=O)cc1,4,-2,3,0
O=C(NCCN1CCN(c2ccccc2)CC1)c1ccc2c(c1)[nH]c(=S)n1c3ccccc3nc21,8,-2,1,8.9*
O=C(CSc1nnc(-c2ccc(Br)cc2)o1)Nc1cccc2ccccc12,5,0,1,9.1*
Nc1nncn1C(=O)CCCN1C(=O)c2ccccc2C1=O,2,-8,1,0
Cc1noc(C)c1S(=O)(=O)Nc1ccc(C(=O)NC2CCCCC2C)cc1 (stereo not drawn),7,-2,-1,1
Cn1cc([N+](=O)[O-])c(C(=O)Nc2ccc(-c3nc4ccccc4o3)cc2)n1,7,-7,2,13*
CCc1ccc(NC(=O)C2CCN(C(=O)[C@@H]3Cc4ccccc4CN3)CC2)cc1,1,1,-1,-1
O=C(CSc1nnc(Cc2ccccc2)o1)c1ccccc1,10,2,-1,1
COc1ccc(-c2cc3c(=O)n(CC(=O)NCc4ccc(C)cc4)ncn3n2)cc1,6,-7,-1,9.1*
O=C(COC(=O)c1cc(-c2ccc(Cl)s2)nc2ccccc12)NCc1ccco1,18,-3,4.6*,-1
C#CCOCCOCCOCCNc1nc(N2CCN(C(=O)CCCCCCCCCCNC(=O)[C@H](CCCCN)n3cc(C[C@@H](C)CC)nn3)CC2)nc(N2CCN(C(=O)CCCCCCCCCCNC(=O)[C@H](CCCN=C(N)N)n3cc(C[C@@H](C)CC)nn3)CC2)n1,83*,6,·,-2
CCOc1ccc(C(=O)Cc2cc(OC)c(OC)cc2[N+](=O)[O-])cc1,-3,-1,1,12*
Cc1cccc(NC(=O)COc2coc(CN3CCN(c4ccccc4)CC3)cc2=O)c1,11,-5,-1,-5
CCOC(CCn1c(SCC(=O)Nc2cc(C)on2)nc2ccccc2c1=O)OCC,0,-10,1,1
Cc1cc(N)n2nc(-c3ccccc3)c(-c3ccccc3)c2n1,12,-2,·,-2
Cc1csc2c(=O)sc(NC(=O)c3cccs3)nc12,-17,-2,0,8.5*
Oc1ccc(/C=N/Nc2nc(-c3ccc(Cl)cc3)cc(C(F)(F)F)n2)cc1,6,-5,3,14*
SMILES,MC4R antagonist,MsrA act,MsrA inh,MC4R ag barr
O=C(Nc1cnn(Cc2ccc(F)cc2)c1)c1cc2nc(-c3ccco3)cc(C(F)(F)F)n2n1,4,-2,0,9.2*
CC(C)Nc1nc(NC(C)C)nc(NS(=O)(=O)c2ccc(N)cc2)n1,2,-11,1,0
COc1ccc(/C=N/Nc2ccccn2)cc1OC,-4,-5,4.6*,0
CCCn1c(C)cc(C(=O)COC(=O)c2cc(=O)[nH]c3ccccc23)c1C,-4,-3,-1,8.9*
O=C(Nc1cccc(-c2nc3cccnc3s2)c1)c1cccnc1Cl,-1,-12,2,2
Cc1cc(NC(=O)/C(C#N)=C/c2ccc(-c3cccc(C(F)(F)F)c3)o2)n(-c2ccccc2)n1,-2,-4,-1,6
COc1ccc(/C=C/C(=O)Nc2nc(C)cc(C)n2)cc1OC,1,-6,4.9*,0
N=c1c[n+](N2CCOCC2)[n-]o1,31*,0,-1,0
O=C(NCCCCNC(=O)c1ccccn1)c1ccccn1,17,-2,0,0
CN1CCN(CC(=O)N2CCn3c4c(c5cc(C6CCCCC6)ccc53)CCCC42)CC1 (stereo not drawn),-5,3,·,27*
O=C(COC(=O)c1cccc(Br)c1)NC(=O)NC1CCCC1,2,-2,0,8.8*
N#CCC(CNc1ncc(C(F)(F)F)cc1Cl)OC(=O)c1cccc([N+](=O)[O-])c1 (stereo not drawn),-1,1,1,9.1*
CCN(CC)C(=O)c1sc2nc(Cc3ccccc3)[nH]c(=O)c2c1C,3,-10,1,0
Cc1nn(Cc2ccccc2Cl)c(C)c1NC(=O)c1cc(-c2ccc(F)cc2)on1,16,0,0,8.9*
O=C(O)c1ccc(C2SCC(=O)N2Cc2ccco2)cc1 (stereo not drawn),9,-1,3,-2
COc1cc(C(=O)Nc2ccccc2SCc2cc(=O)n3nc(C)sc3n2)cc(OC)c1OC,9,-4,1,-3
Cn1c(=O)c2c(nc(N3CCCCC3)n2CCNC2=NCCC2)n(C)c1=O,4,-5,1,1
Cc1cc(NC(=O)CSc2nc(-c3cccs3)cc(C(F)(F)F)n2)no1,-25,-8,1,2
CCOC(=O)c1ccc(N=Nc2c(C)[nH]n(-c3ccccc3)c2=O)cc1,-6,-7,-2,-1
Cc1cc(NC(=O)CSc2nc(C(C)C)nc3sc4c(c23)CCCC4)no1,14,-2,-1,8.5*
O=C(Nc1ccc(OC(=O)c2cccnc2)cc1)c1cccnc1,-1,-2,0,-1
CCOC(=O)Cn1c(=N)n(CCOc2ccc3ccccc3c2)c2ccccc21,-5,1,1,9.6*
CCOC(=O)C1CCN(S(=O)(=O)c2ccc(CN3C(=O)c4cccnc4C3=O)cc2)CC1,0,-3,-1,3
Cc1cc(C(=O)Nc2nnc(-c3ccccc3)s2)no1,-1,-8,4.6*,1
CN(CC(=O)Nc1cccc(F)c1)C(=O)c1ccc(N2CCCCCC2)c([N+](=O)[O-])c1,-13,-5,0,-2
CNC(=O)c1oc(-c2ccc(Cl)cc2)nc1C,7,-1,0,-4
Cc1ccc(NC(=O)Nc2nnc(Cc3ccc([N+](=O)[O-])cc3)s2)cc1,-10,-15,-1,9.3*
COCCn1c(=NC(=O)CCS(=O)(=O)c2ccccc2)sc2cc(C)ccc21,-2,-3,0,-4
O=C(O)CC1S/C(=N\N=C/c2ccccc2)N(c2ccc(O)cc2)C1=O (stereo not drawn),-7,-3,0,-1
CC1OC(CC(=O)O)CC2=C1C(=O)c1c(O)cccc1C2=O (stereo not drawn),40*,67*,9.9*,-3
